A short description of series [1]: Antiviral activity against wild type HIV1 NL4-3 infected in human TZM cells expressing GFP assessed as inhibition of viral LTR-activated GFP expression preincubated with compound for 24 hrs followed by viral infection and measured after 48 hrs. Format: functional, cell-based. The settings on record: Human immunodeficiency virus 1, NL4-3, TZM. A digest of the protocol: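 TZM-GFP cells at 1 × 10^4 cells/well were treated with increasing compound concentrations, then infected 24 h later with HIV-1 NL4-3 at MOI 0.1. After 48 h, GFP-positive cells were counted by imaging and compared with DMSO controls. EC50 came from a log(inhibitor) vs. normalized response, variable-slope fit. Run in duplicate, ≥2 independent experiments, mean ± SD.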

Series [2] is described as follows: Metabolic stability in human liver microsomes assessed as half-life measured upto 60 mins in the presence of NADPH as co-factor by LC-MS/MS analysis. It is filed as ADME, Microsome. (Microsomes from liver hold many membrane-bound enzymes, among them those of drug oxidation.)
The nature of series [3]: Potency index, ratio of test compound EC50 to PF74 EC50 for antiviral activity against wild type HIV1 NL4-3 infected in human TZM cells expressing GFP assessed as inhibition of viral LTR-activated GFP expression preincubated with compound for 24 hrs followed by viral infection and measured after 48 hrs. It is filed as functional, Human immunodeficiency virus 1. The settings on record: time 72 hrs.

The subject of series [4] is Human immunodeficiency virus 1. Briefly: Binding affinity to HIV-1 capsid protein 121 expressed in Escherichia coli BL21 (DE3) cells assessed as change in melting temperature at 20 uM measured every 10 sec by RT-PCR based thermal shift assay. A digest of the protocol: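 Crosslinked hexameric CA A14C/E45C/W184A/M185A (CA121), purified protein at 7.5 μM in 50 mM sodium phosphate pH 8.0 with 1× Sypro Orange; compound 20 μM or DMSO control, 1% DMSO final. Heated 25 to 95 °C at 0.2 °C per 10 s in a real-time PCR instrument; fluorescence Ex 475–500, Em 520–590 nm. ΔTm is the hexamer melting point with compound minus DMSO control.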

Series [5] is described as follows: Cytotoxicity against human TZM cells expressing GFP assessed as inhibition of cell growth incubated for 72 hrs by XTT assay. Format: toxicity, cell-based. The method, boiled down:
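TZM-GFP cells at 1 × 10^4 cells/well were exposed continuously to increasing compound concentrations for 72 h. Viable cells were read by XTT. CC50 came from a log(inhibitor) vs. normalized response, variable-slope curve fit. Run in duplicate, ≥2 independent experiments, mean ± SD.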

Series [6] in a line: Metabolic stability in human liver microsomes assessed as half-life at 1 uM measured upto 15 mins in the presence of NADPH as co-factor by LC-MS/MS analysis. Format: ADME, Microsome.
Series [7] is described as follows: Metabolic stability in mouse liver microsomes assessed as half-life at 1 uM measured upto 15 mins in the presence of NADPH as co-factor by LC-MS/MS analysis. Format: ADME, Microsome.

Structures are written as SMILES.

As usually defined, the EC50 is the midpoint of the concentration-response curve. One may read the half-life as the time in which the quantity being followed falls by half. As for `CN(C(=O)[C@H](Cc1ccccc1)NC(=O)CNC(=O)c1ccccc1)c1ccc(Cl)cc1`, the EC50 in series [1] was 0.88 µM. The half-life in series [2] turned out to be 36 min. For the same compound, the “Ratio EC50” value in series [3] is 1.4.
One may read the ΔTm as the change in melting temperature against a reference sample. Broadly, the CC50 is the concentration at which the toxic effect on the cells reaches its halfway point. With `CN(C(=O)[C@H](Cc1ccccc1)NC(=O)CN1CCN(C(=O)c2ccccc2Cl)CC1=O)c1ccc(Cl)cc1`, the ΔTm in series [4] amounted to 1.5 °C. Besides, in series [1], the EC50 was 6.4 µM. In addition, the CC50 at 72 h in series [5] was more than 50 µM. Further, the figures for the half-life at 1 µM in series [6] and in series [7] were 6.2 min and 1.1 min, respectively.
In the case of `CN(C(=O)[C@H](Cc1ccccc1)NC(=O)CN1CCN(C(=O)c2cccc(Br)c2)CC1=O)c1ccc(Cl)cc1`, in series [4], the thermal shift (ΔTm) was determined as 1.1 °C. The EC50 in series [1] was determined as 9 µM. Also, the CC50 at 72 h in series [5] is more than 50 µM. Besides, the half-life at 1 µM was found to be 4.8 min in series [6] and 1.4 min in series [7].

(Values after ChEMBL document CHEMBL5107954, “Potency and metabolic stability: a molecular hybrid case in the design of novel PF74-like small molecules targeting HIV-1 capsid protein” (RSC Med Chem, 2021).)
